Values after ≈ are worked out from the molar mass of the structure shown. Active and inactive are the calls of the source. The calls are words filed in the database; no cut-off is given here.
Experiments:
[1] = test system: Pentatrichomonas hominis; experiment: Antibacterial activity against Pentatrichomonas hominis ATCC 30000 after 48 hrs by ten-fold serial dilution method; type: functional; settings: ATCC 30000, 48 h
Outline: (§1)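 Trichomonads were cultured in Diamond medium with 5% serum and incubated 48 h at 37 °C. Cultures were examined microscopically for motile cells, and the MIC (µg/mL) is the lowest concentration giving no motile organisms.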

[2] = test system: Neisseria gonorrhoeae; experiment: Antibacterial activity against Neisseria gonorrhoeae ATCC 19424 after 48 hrs by ten-fold serial dilution method; type: functional; settings: ATCC 19424, 48 h
Outline: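 Tested on chocolate agar made from GC agar base with hemoglobin and Supplement C, incubated 48 h at 37 °C. Plates were checked visually, and the MIC (µg/mL) is the lowest concentration with no visible growth.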

[3] = test system: Clostridium perfringens; experiment: Antibacterial activity against Clostridium perfringens ATCC 13124 after 24 hrs by ten-fold serial dilution method; type: functional; settings: ATCC 13124, 24 h
Outline: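 Grown in Fluid Thioglycollate Broth and incubated 24 h at 37 °C. Growth was checked by eye after incubation. MIC was taken as the lowest concentration, in μg/mL, that prevented visible growth.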

[4] = test system: Candida albicans; experiment: Antifungal activity against Candida albicans; type: functional, organism-based
[5] = test system: Trichomonas vaginalis; experiment: Antibacterial activity against Trichomonas vaginalis ATCC 30001 after 48 hrs by ten-fold serial dilution method; type: functional; settings: ATCC 30001, 48 h; outline: as §1
[6] = test system: Tritrichomonas foetus; experiment: Antibacterial activity against Tritrichomonas foetus 1002-96-27 after 48 hrs by ten-fold serial dilution method; type: functional; settings: 1002-96-27, 48 h; outline: as §1
[7] = test system: Bacteroides fragilis; experiment: Antibacterial activity against Bacteroides fragilis ATCC 23745 after 24 hrs by ten-fold serial dilution method; type: functional; settings: ATCC 23745, 24 h
Outline: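 Grown in Fluid Thioglycollate Broth and incubated 24 h at 37 °C. Growth was read by eye, and the MIC (µg/mL) is the lowest concentration that prevented visible growth.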

SMILES	MIC [1]	MIC [2]	MIC [3]	Activity [4]	MIC [5]	MIC [6]	MIC [7]
Cn1c([N+](=O)[O-])cnc1SCCCCCCC(=O)O	1 µg/mL (≈ 3.48 µM)	0.1 µg/mL (≈ 0.348 µM)	1 µg/mL (≈ 3.48 µM)	inactive	1 µg/mL (≈ 3.48 µM)	10 µg/mL (≈ 34.8 µM)	1 µg/mL (≈ 3.48 µM)
Cn1c([N+](=O)[O-])cnc1[S+]([O-])CCCCCCCCCCC(=O)O (stereo unspecified)	100 µg/mL (≈ 278 µM)	100 µg/mL (≈ 278 µM)	> 100 µg/mL	inactive	10 µg/mL (≈ 27.8 µM)	100 µg/mL (≈ 278 µM)	> 100 µg/mL
Cn1c([N+](=O)[O-])cnc1SCCOc1ccc([N+](=O)[O-])cc1	1 µg/mL (≈ 3.08 µM)	> 100 µg/mL	100 µg/mL (≈ 308 µM)	inactive	10 µg/mL (≈ 30.8 µM)	100 µg/mL (≈ 308 µM)	100 µg/mL (≈ 308 µM)
Cn1c([N+](=O)[O-])cnc1[S+]([O-])CCOc1ccc(C#N)cc1 (stereo unspecified)	100 µg/mL (≈ 312 µM)	100 µg/mL (≈ 312 µM)	> 100 µg/mL	inactive	10 µg/mL (≈ 31.2 µM)	100 µg/mL (≈ 312 µM)	100 µg/mL (≈ 312 µM)
Cn1c([N+](=O)[O-])cnc1SCCCCCCCOc1ccccc1[N+](=O)[O-]	100 µg/mL (≈ 254 µM)	> 100 µg/mL	> 100 µg/mL	inactive	100 µg/mL (≈ 254 µM)	100 µg/mL (≈ 254 µM)	> 100 µg/mL
COC(=O)CCCCCCCCCCS(=O)(=O)c1ncc([N+](=O)[O-])n1C	> 100 µg/mL	> 100 µg/mL	> 100 µg/mL	inactive	> 100 µg/mL	> 100 µg/mL	> 100 µg/mL
Cn1c([N+](=O)[O-])cnc1SCCOc1ccc(C(=O)O)cc1 [listing 1 of 2 here]	1 µg/mL (≈ 3.09 µM)	1 µg/mL (≈ 3.09 µM)	10 µg/mL (≈ 30.9 µM)	–	1 µg/mL (≈ 3.09 µM)	1 µg/mL (≈ 3.09 µM)	10 µg/mL (≈ 30.9 µM)
Cn1c([N+](=O)[O-])cnc1SCCCCCCCC(=O)O	1 µg/mL (≈ 3.32 µM)	0.1 µg/mL (≈ 0.332 µM)	0.1 µg/mL (≈ 0.332 µM)	inactive	1 µg/mL (≈ 3.32 µM)	1 µg/mL (≈ 3.32 µM)	10 µg/mL (≈ 33.2 µM)
CCOC(=O)c1ccc(OCCCCCCCCCCSc2ncc([N+](=O)[O-])n2C)c([N+](=O)[O-])c1	10 µg/mL (≈ 19.7 µM)	> 100 µg/mL	> 100 µg/mL	inactive	10 µg/mL (≈ 19.7 µM)	10 µg/mL (≈ 19.7 µM)	10 µg/mL (≈ 19.7 µM)
Cn1c([N+](=O)[O-])cnc1SCCCCCCCCCCCC(=O)O	10 µg/mL (≈ 28 µM)	> 100 µg/mL	> 100 µg/mL	inactive	10 µg/mL (≈ 28 µM)	10 µg/mL (≈ 28 µM)	100 µg/mL (≈ 280 µM)
Cn1c([N+](=O)[O-])cnc1SCCCCCCCCC(=O)O	10 µg/mL (≈ 31.7 µM)	0.1 µg/mL (≈ 0.317 µM)	10 µg/mL (≈ 31.7 µM)	inactive	10 µg/mL (≈ 31.7 µM)	10 µg/mL (≈ 31.7 µM)	10 µg/mL (≈ 31.7 µM)
Cn1c([N+](=O)[O-])cnc1SCCOc1ccc(C#N)cc1	1 µg/mL (≈ 3.29 µM)	100 µg/mL (≈ 329 µM)	100 µg/mL (≈ 329 µM)	inactive	1 µg/mL (≈ 3.29 µM)	1 µg/mL (≈ 3.29 µM)	–
Cn1c([N+](=O)[O-])cnc1SCCCCC(=O)O	1 µg/mL (≈ 3.86 µM)	1 µg/mL (≈ 3.86 µM)	–	inactive	1 µg/mL (≈ 3.86 µM)	1 µg/mL (≈ 3.86 µM)	1 µg/mL (≈ 3.86 µM)
Br.CCOC(=O)c1ccc(OCCCCSc2nccn2C)cc1	100 µg/mL	> 100 µg/mL	> 100 µg/mL	–	100 µg/mL	100 µg/mL	> 100 µg/mL
Br.Cn1ccnc1SCCCCOc1ccccc1	> 100 µg/mL	100 µg/mL	> 100 µg/mL	inactive	> 100 µg/mL	> 100 µg/mL	> 100 µg/mL
Cn1c([N+](=O)[O-])cnc1[S+]([O-])CCOc1ccc(C(=O)O)cc1 (stereo unspecified)	100 µg/mL (≈ 295 µM)	100 µg/mL (≈ 295 µM)	100 µg/mL (≈ 295 µM)	inactive	100 µg/mL (≈ 295 µM)	100 µg/mL (≈ 295 µM)	100 µg/mL (≈ 295 µM)
Br.Cn1ccnc1SCCOc1ccc([N+](=O)[O-])cc1	> 100 µg/mL	100 µg/mL	> 100 µg/mL	inactive	> 100 µg/mL	> 100 µg/mL	> 100 µg/mL
COC(=O)CCCCCCCCCCSc1ncc([N+](=O)[O-])n1C	> 100 µg/mL	> 100 µg/mL	> 100 µg/mL	inactive	> 100 µg/mL	> 100 µg/mL	> 100 µg/mL
Cn1c([N+](=O)[O-])cnc1[S+]([O-])CCCCC(=O)O (stereo unspecified)	100 µg/mL (≈ 363 µM)	100 µg/mL (≈ 363 µM)	> 100 µg/mL	inactive	100 µg/mL (≈ 363 µM)	> 100 µg/mL	100 µg/mL (≈ 363 µM)
Cn1cc([N+](=O)[O-])nc1SCCCCCCC(=O)O	100 µg/mL (≈ 348 µM)	> 100 µg/mL	> 100 µg/mL	inactive	100 µg/mL (≈ 348 µM)	100 µg/mL (≈ 348 µM)	> 100 µg/mL
Cn1c([N+](=O)[O-])cnc1SCCCCCCCCCC(=O)O	1 µg/mL (≈ 3.04 µM)	0.1 µg/mL (≈ 0.304 µM)	10 µg/mL (≈ 30.4 µM)	inactive	10 µg/mL (≈ 30.4 µM)	1 µg/mL (≈ 3.04 µM)	10 µg/mL (≈ 30.4 µM)

SMILES	MIC [1]	MIC [2]	MIC [3]	Activity [4]	MIC [5]	MIC [6]	MIC [7]
Cn1c([N+](=O)[O-])cnc1S(=O)(=O)CCCCCCCOc1ccccc1[N+](=O)[O-]	> 100 µg/mL	> 100 µg/mL	> 100 µg/mL	inactive	> 100 µg/mL	> 100 µg/mL	> 100 µg/mL
Cc1ncc([N+](=O)[O-])n1CCO [METRONIDAZOLE]	1 µg/mL (≈ 5.84 µM)	> 100 µg/mL	10 µg/mL (≈ 58.4 µM)	inactive	10 µg/mL (≈ 58.4 µM)	1 µg/mL (≈ 5.84 µM)	1 µg/mL (≈ 5.84 µM)
Cn1c([N+](=O)[O-])cnc1SCCCCCCCCCCC(=O)O	10 µg/mL (≈ 29.1 µM)	0.1 µg/mL (≈ 0.291 µM)	10 µg/mL (≈ 29.1 µM)	inactive	10 µg/mL (≈ 29.1 µM)	10 µg/mL (≈ 29.1 µM)	10 µg/mL (≈ 29.1 µM)
Cn1c([N+](=O)[O-])cnc1SCCOc1ccc(C(=O)[O-])cc1.[Na+]	1 µg/mL	1 µg/mL	10 µg/mL	–	1 µg/mL	10 µg/mL	1 µg/mL
Cn1ccnc1SCCOc1ccc(C#N)cc1 [listing 1 of 2 here]	> 100 µg/mL	> 100 µg/mL	> 100 µg/mL	–	> 100 µg/mL	> 100 µg/mL	> 100 µg/mL
Cn1c([N+](=O)[O-])cnc1[S+]([O-])CCCCCCCOc1ccccc1[N+](=O)[O-] (stereo unspecified)	100 µg/mL (≈ 244 µM)	> 100 µg/mL	> 100 µg/mL	inactive	100 µg/mL (≈ 244 µM)	100 µg/mL (≈ 244 µM)	100 µg/mL (≈ 244 µM)
Cn1c([N+](=O)[O-])cnc1S(=O)(=O)CCCCC(=O)O	100 µg/mL (≈ 343 µM)	100 µg/mL (≈ 343 µM)	> 100 µg/mL	inactive	100 µg/mL (≈ 343 µM)	> 100 µg/mL	100 µg/mL (≈ 343 µM)
Cn1c([N+](=O)[O-])cnc1SCCC(=O)O	10 µg/mL (≈ 43.2 µM)	10 µg/mL (≈ 43.2 µM)	10 µg/mL (≈ 43.2 µM)	inactive	10 µg/mL (≈ 43.2 µM)	10 µg/mL (≈ 43.2 µM)	10 µg/mL (≈ 43.2 µM)
CCOC(=O)c1ccc(OCCCCSc2nccn2C)cc1 [listing 1 of 2 here]	–	–	–	inactive	–	–	–
Cn1c([N+](=O)[O-])cnc1SCCCOc1ccc(C(=O)O)cc1	1 µg/mL (≈ 2.96 µM)	1 µg/mL (≈ 2.96 µM)	10 µg/mL (≈ 29.6 µM)	inactive	1 µg/mL (≈ 2.96 µM)	10 µg/mL (≈ 29.6 µM)	1 µg/mL (≈ 2.96 µM)
Br.Cn1ccnc1SCCOc1ccc(Br)cc1	> 100 µg/mL	100 µg/mL	> 100 µg/mL	inactive	> 100 µg/mL	> 100 µg/mL	100 µg/mL
Br.Cn1ccnc1SCCOc1ccc(C#N)cc1	> 100 µg/mL	> 100 µg/mL	> 100 µg/mL	–	> 100 µg/mL	> 100 µg/mL	> 100 µg/mL
Cn1ccnc1SCCOc1ccc(C(=O)O)cc1	> 100 µg/mL	> 100 µg/mL	> 100 µg/mL	inactive	> 100 µg/mL	> 100 µg/mL	> 100 µg/mL
Cn1c([N+](=O)[O-])cnc1SCCCCCCOc1ccc(C(=O)O)cc1	1 µg/mL (≈ 2.64 µM)	0.1 µg/mL (≈ 0.264 µM)	10 µg/mL (≈ 26.4 µM)	inactive	1 µg/mL (≈ 2.64 µM)	1 µg/mL (≈ 2.64 µM)	1 µg/mL (≈ 2.64 µM)
Cn1c([N+](=O)[O-])cnc1SCCCCCCCCCCCCCCCC(=O)O	100 µg/mL (≈ 242 µM)	> 100 µg/mL	> 100 µg/mL	inactive	100 µg/mL (≈ 242 µM)	100 µg/mL (≈ 242 µM)	> 100 µg/mL
Br.Cn1ccnc1SCCCCCCCCCCC(=O)O	> 100 µg/mL	> 100 µg/mL	> 100 µg/mL	inactive	> 100 µg/mL	> 100 µg/mL	> 100 µg/mL
COC(=O)CCCCCCCCCC[S+]([O-])c1ncc([N+](=O)[O-])n1C (stereo unspecified)	100 µg/mL (≈ 268 µM)	100 µg/mL (≈ 268 µM)	> 100 µg/mL	inactive	100 µg/mL (≈ 268 µM)	100 µg/mL (≈ 268 µM)	> 100 µg/mL
Cn1ccnc1SCCOc1ccc(C#N)cc1 [listing 2 of 2 here]	–	–	–	inactive	–	–	–
CCOC(=O)c1ccc(OCCCCSc2nccn2C)cc1 [listing 2 of 2 here]	> 100 µg/mL	> 100 µg/mL	> 100 µg/mL	–	> 100 µg/mL	> 100 µg/mL	> 100 µg/mL
Cn1c([N+](=O)[O-])cnc1SCCOc1ccc(C(=O)O)cc1 [listing 2 of 2 here]	–	–	–	inactive	–	–	–

From ChEMBL document CHEMBL3272259, “Nitroimidazoles with antibacterial activity against Neisseria gonorrhoeae” (1977)
